Converted amounts (≈) assume the structure as drawn.
Experiments:
Enterococcus faecalis = test: Minimum inhibitory concentration (MIC) preventing growth of Streptococcus faecalis ATCC 10541; type: functional
Bacillus subtilis = test: Minimum inhibitory concentration (MIC) preventing growth of Bacillus subtilis; type: functional
Mus musculus [1] = test: Blood level after oral administration in mice (50 mg/kg) was determined (area under the concentration-time curve recorded at 0.5, 1, 2, and 4 hour after dosing); type: ADME, organism-based; set-up: dose 50 mg/kg, time < 4 hr, route oral; settings: in vivo
In short: (§1)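 Single oral dose of 50 mg/kg to mice. Blood taken from groups of six mice at 0.5, 1, 2 and 4 h after dosing. Serum levels measured by disk agar diffusion bioassay with Bacillus subtilis ATCC 6633 on Seed Agar, plates incubated 18 h at 37 °C, giving total activity in serum. AUC 0-4 h expressed as μg/mL […].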

Staphylococcus aureus [2] = test: Efficacy on systemic infections after oral administration in mice was determined against […] HS-93; type: functional
In short: (§2)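 Mouse protection test using 4 groups of 10 mice. Mice were infected intraperitoneally with a bacterial suspension slightly above LD100. A single oral dose was given immediately after infection, with four doses, one per group, chosen from in vitro activity. Survival was scored after one week, and ED50 (total mg/kg protecting 50% of mice) was interpolated from group survival rates.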

Klebsiella pneumoniae = test: Minimum inhibitory concentration (MIC)preventing growth of Klebsiella pneumoniae; type: functional
Escherichia coli [3] = test: Efficacy on systemic infections after oral administration in mice was determined against Escherichia coli HM-42; type: functional; in short: as §2
Pseudomonas aeruginosa [4] = test: Efficacy on systemic infections after oral administration in mice was determined against Pseudomonas aeruginosa HS-116; type: functional; in short: as §2
Bacillus cereus = test: Minimum inhibitory concentration (MIC) preventing growth of Bacillus cereus; type: functional
Escherichia coli [5] = test: Minimum inhibitory concentration (MIC)preventing growth of Escherichia coli; type: functional
Morganella morganii = test: Minimum inhibitory concentration (MIC) preventing growth of Morganella morganii; type: functional
Staphylococcus aureus [6] = test: Minimum inhibitory concentration (MIC) preventing growth of […]; type: functional
Proteus vulgaris = test: Minimum inhibitory concentration (MIC) preventing growth of Proteus vulgaris; type: functional
[7] = system: Staphylococcus epidermidis; test: Minimum inhibitory concentration (MIC) preventing growth of Staphylococcus epidermidis; type: functional
Enterobacter cloacae = test: Minimum inhibitory concentration (MIC)preventing growth of Enterobacter cloacae; type: functional
Pseudomonas aeruginosa [8] = test: Minimum inhibitory concentration (MIC)preventing growth of Pseudomonas aeruginosa; type: functional
Mus musculus [9] = test: Blood level after oral administration in mice (50 mg/kg) was determined by bioassay procedure and represent total activity present in the serum; type: ADME, organism-based; settings: in vivo; in short: as §1

MIC (Enterococcus faecalis)	MIC (Bacillus subtilis)	AUC (Mus musculus [1])	MIC (Klebsiella pneumoniae)	MIC (Bacillus cereus)	MIC (Escherichia coli [5])	MIC (Morganella morganii)	MIC (Staphylococcus aureus [6])	MIC (Proteus vulgaris)	MIC [7]	MIC (Enterobacter cloacae)	MIC (Pseudomonas aeruginosa [8])	AUC (Mus musculus [9])	SMILES	ED50 (Staphylococcus aureus [2])	ED50 (Escherichia coli [3])	ED50 (Pseudomonas aeruginosa [4])
1 mg/L (≈ 2.75 µM)	0.06 mg/L (≈ 0.165 µM)	38.2 µg·h/mL	0.06 mg/L (≈ 0.165 µM)	0.25 mg/L (≈ 0.688 µM)	0.06 mg/L (≈ 0.165 µM)	0.06 mg/L (≈ 0.165 µM)	0.25 mg/L (≈ 0.688 µM)	0.25 mg/L (≈ 0.688 µM)	0.25 mg/L (≈ 0.688 µM)	0.06 mg/L (≈ 0.165 µM)	2 mg/L (≈ 5.5 µM)		CCNC1CN(c2c(F)cc3c(=O)c(C(=O)O)cn(C4CC4)c3c2F)C1	16.6 mg/kg	1.1 mg/kg	89 mg/kg
0.25 mg/L (≈ 0.746 µM)	0.03 mg/L (≈ 0.0895 µM)	23 µg·h/mL	0.03 mg/L (≈ 0.0895 µM)	0.12 mg/L (≈ 0.358 µM)	0.03 mg/L (≈ 0.0895 µM)	0.03 mg/L (≈ 0.0895 µM)	0.12 mg/L (≈ 0.358 µM)	0.12 mg/L (≈ 0.358 µM)	0.12 mg/L (≈ 0.358 µM)	0.06 mg/L (≈ 0.179 µM)	0.5 mg/L (≈ 1.49 µM)		NC1CN(c2c(F)cc3c(=O)c(C(=O)O)cn(C4CC4)c3c2F)C1	16.2 mg/kg	2.4 mg/kg	141 mg/kg
0.12 mg/L (≈ 0.274 µM)	0.015 mg/L (≈ 0.0343 µM)		0.12 mg/L (≈ 0.274 µM)	0.06 mg/L (≈ 0.137 µM)	0.015 mg/L (≈ 0.0343 µM)	0.12 mg/L (≈ 0.274 µM)	0.015 mg/L (≈ 0.0343 µM)	0.12 mg/L (≈ 0.274 µM)	0.06 mg/L (≈ 0.137 µM)	0.12 mg/L (≈ 0.274 µM)	0.25 mg/L (≈ 0.571 µM)	15.3 µg·h/mL	CNC1CN(c2c(F)cc3c(=O)c(C(=O)O)cn(-c4ccc(F)cc4F)c3c2Cl)C1	1.3 mg/kg	1.3 mg/kg	30 mg/kg
0.25 mg/L (≈ 0.752 µM)	0.03 mg/L (≈ 0.0903 µM)		0.03 mg/L (≈ 0.0903 µM)	0.12 mg/L (≈ 0.361 µM)	0.03 mg/L (≈ 0.0903 µM)	0.06 mg/L (≈ 0.181 µM)	0.25 mg/L (≈ 0.752 µM)	0.12 mg/L (≈ 0.361 µM)	0.12 mg/L (≈ 0.361 µM)	0.03 mg/L (≈ 0.0903 µM)	0.5 mg/L (≈ 1.5 µM)	31.7 µg·h/mL	CC1(N)CN(c2nc3c(cc2F)c(=O)c(C(=O)O)cn3C2CC2)C1	10.7 mg/kg	2.8 mg/kg	52 mg/kg
4 mg/L (≈ 10.4 µM)	0.06 mg/L (≈ 0.155 µM)		0.06 mg/L (≈ 0.155 µM)	0.25 mg/L (≈ 0.647 µM)	0.06 mg/L (≈ 0.155 µM)	0.12 mg/L (≈ 0.311 µM)	0.25 mg/L (≈ 0.647 µM)	1 mg/L (≈ 2.59 µM)	0.25 mg/L (≈ 0.647 µM)	0.06 mg/L (≈ 0.155 µM)	2 mg/L (≈ 5.18 µM)	33 µg·h/mL	CC1(N)CN(c2nc3c(cc2F)c(=O)c(C(=O)O)cn3-c2ccc(F)cc2)C1	7.5 mg/kg	1.3 mg/kg	82.7 mg/kg
0.5 mg/L (≈ 1.32 µM)	0.06 mg/L (≈ 0.159 µM)		0.06 mg/L (≈ 0.159 µM)	0.5 mg/L (≈ 1.32 µM)	0.25 mg/L (≈ 0.662 µM)	0.25 mg/L (≈ 0.662 µM)	0.5 mg/L (≈ 1.32 µM)	1 mg/L (≈ 2.65 µM)	0.25 mg/L (≈ 0.662 µM)	0.25 mg/L (≈ 0.662 µM)	4 mg/L (≈ 10.6 µM)	14.1 µg·h/mL	CCNCC1CN(c2c(F)cc3c(=O)c(C(=O)O)cn(C4CC4)c3c2F)C1			
0.25 mg/L (≈ 0.571 µM)	0.03 mg/L (≈ 0.0685 µM)		0.03 mg/L (≈ 0.0685 µM)	0.06 mg/L (≈ 0.137 µM)	0.03 mg/L (≈ 0.0685 µM)	0.25 mg/L (≈ 0.571 µM)	0.06 mg/L (≈ 0.137 µM)	0.12 mg/L (≈ 0.274 µM)	0.06 mg/L (≈ 0.137 µM)	0.12 mg/L (≈ 0.274 µM)	0.5 mg/L (≈ 1.14 µM)	23.3 µg·h/mL	CC1(N)CN(c2c(F)cc3c(=O)c(C(=O)O)cn(-c4ccc(F)cc4F)c3c2Cl)C1	1.2 mg/kg	1.5 mg/kg	43 mg/kg
0.5 mg/L (≈ 1.58 µM)	0.03 mg/L (≈ 0.0945 µM)	3 µg·h/mL	0.03 mg/L (≈ 0.0945 µM)	0.12 mg/L (≈ 0.378 µM)	0.03 mg/L (≈ 0.0945 µM)	0.03 mg/L (≈ 0.0945 µM)	0.25 mg/L (≈ 0.788 µM)	0.12 mg/L (≈ 0.378 µM)	0.12 mg/L (≈ 0.378 µM)	0.03 mg/L (≈ 0.0945 µM)	0.25 mg/L (≈ 0.788 µM)		NC1CN(c2cc3c(cc2F)c(=O)c(C(=O)O)cn3C2CC2)C1	44 mg/kg	3.6 mg/kg	82.2 mg/kg
1 mg/L (≈ 2.89 µM)	0.03 mg/L (≈ 0.0866 µM)		0.03 mg/L (≈ 0.0866 µM)	0.12 mg/L (≈ 0.346 µM)	0.03 mg/L (≈ 0.0866 µM)	0.06 mg/L (≈ 0.173 µM)	0.25 mg/L (≈ 0.722 µM)	0.25 mg/L (≈ 0.722 µM)	0.25 mg/L (≈ 0.722 µM)	0.06 mg/L (≈ 0.173 µM)	1 mg/L (≈ 2.89 µM)	22.9 µg·h/mL	CNC1(C)CN(c2nc3c(cc2F)c(=O)c(C(=O)O)cn3C2CC2)C1	9.6 mg/kg	3 mg/kg	102 mg/kg
0.12 mg/L (≈ 0.341 µM)	0.06 mg/L (≈ 0.171 µM)		0.06 mg/L (≈ 0.171 µM)	0.12 mg/L (≈ 0.341 µM)	0.015 mg/L (≈ 0.0426 µM)	0.015 mg/L (≈ 0.0426 µM)	0.12 mg/L (≈ 0.341 µM)	0.015 mg/L (≈ 0.0426 µM)	0.12 mg/L (≈ 0.341 µM)	0.015 mg/L (≈ 0.0426 µM)	0.25 mg/L (≈ 0.711 µM)	8.5 µg·h/mL	NC1CN(c2c(F)cc3c(=O)c(C(=O)O)cn(C4CC4)c3c2Cl)C1	7.2 mg/kg	1.1 mg/kg	34 mg/kg

SMILES	MIC (Enterococcus faecalis)	MIC (Bacillus subtilis)	AUC (Mus musculus [1])	MIC (Klebsiella pneumoniae)	MIC (Bacillus cereus)	MIC (Escherichia coli [5])	MIC (Morganella morganii)	MIC (Staphylococcus aureus [6])	MIC (Proteus vulgaris)	MIC [7]	MIC (Enterobacter cloacae)	MIC (Pseudomonas aeruginosa [8])	AUC (Mus musculus [9])	ED50 (Staphylococcus aureus [2])	ED50 (Escherichia coli [3])	ED50 (Pseudomonas aeruginosa [4])
O=C(O)c1cn(C2CC2)c2cc(N3CCNCC3)c(F)cc2c1=O [CIPROFLOXACIN]	0.5 mg/L (≈ 1.51 µM)	0.06 mg/L (≈ 0.181 µM)		0.03 mg/L (≈ 0.0905 µM)	0.25 mg/L (≈ 0.754 µM)		0.06 mg/L (≈ 0.181 µM)	0.25 mg/L (≈ 0.754 µM)	0.06 mg/L (≈ 0.181 µM)	0.5 mg/L (≈ 1.51 µM)		0.12 mg/L (≈ 0.362 µM)	2.3 µg·h/mL	45.1 mg/kg	3 mg/kg	70.3 mg/kg
